Experimental data published in ChEMBL document CHEMBL3997782, “Methoxylated 2'-hydroxychalcones as antiparasitic hit compounds” (Eur J Med Chem, 2017).

Columns and labels:
Trypanosoma cruzi [1] = experiment: Anti-parasitic activity against Trypanosoma cruzi Y promastigotes infected in HG39 cells at 10 uM by qPCR analysis relative to control; type: functional, cell-based; details: in the assay text read “trypomastigotes” for “promastigotes”
Procedure, shortened: (§1)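 Confluent HG39 cells (3 x 10^6 per well) infected at a 1:1 ratio with blood-derived T. cruzi Y strain trypomastigotes. Growth inhibition was read as parasite gDNA by TaqMan probe-based quantitative real-time PCR.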

Leishmania infantum [2] = experiment: Anti-parasitic activity against Leishmania infantum amastigotes infected in human THP1 cells after 5 days by Giemsa staining based assay; type: functional, cell-based; details: THP-1, 120 h
Procedure, shortened: (§2)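 Intracellular L. infantum amastigotes in host cells, imaged by high-content automated imaging. Host cell number, infected cells and parasites per infected cell were counted. Infection Ratio = infected cells / total cells.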

CYP2C19 = CYP2C19 (Homo sapiens, UniProt P33261); experiment: Inhibition of human CYP2C19 expressed in baculovirus-infected insect cells at 10 uM using Luciferin-H EGE as substrate in presence of NADPH by P450-Glo luminescence assay relative to control; type: ADME; details: probe Luciferin-H EGE
Sequence of CYP2C19 (P33261 whole entry): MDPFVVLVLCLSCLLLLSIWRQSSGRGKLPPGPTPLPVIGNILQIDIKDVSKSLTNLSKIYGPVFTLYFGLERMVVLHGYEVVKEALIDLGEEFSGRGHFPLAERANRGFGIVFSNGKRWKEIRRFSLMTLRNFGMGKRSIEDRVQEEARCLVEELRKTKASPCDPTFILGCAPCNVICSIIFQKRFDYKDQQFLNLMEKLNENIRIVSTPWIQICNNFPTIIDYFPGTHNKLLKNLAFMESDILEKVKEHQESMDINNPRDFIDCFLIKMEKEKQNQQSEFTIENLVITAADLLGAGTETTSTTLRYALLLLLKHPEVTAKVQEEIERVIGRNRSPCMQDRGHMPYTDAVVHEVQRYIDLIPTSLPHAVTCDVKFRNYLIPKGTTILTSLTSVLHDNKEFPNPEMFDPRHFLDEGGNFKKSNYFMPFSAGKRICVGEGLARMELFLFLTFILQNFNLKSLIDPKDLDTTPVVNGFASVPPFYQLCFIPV
Procedure, shortened: (§3)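 CYP enzymes as microsomal preparations from baculovirus-infected insect cells, run on the P450-Glo luminogenic substrate platform. A fall in light output indicates inhibition.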

CYP2C9 = CYP2C9 (Homo sapiens, UniProt P11712); experiment: Inhibition of human CYP2C9 expressed in baculovirus-infected insect cells at 10 uM using Luciferin-H as substrate in presence of NADPH by P450-Glo luminescence assay relative to control; details: probe Luciferin-H
Sequence of CYP2C9 (P11712 whole entry): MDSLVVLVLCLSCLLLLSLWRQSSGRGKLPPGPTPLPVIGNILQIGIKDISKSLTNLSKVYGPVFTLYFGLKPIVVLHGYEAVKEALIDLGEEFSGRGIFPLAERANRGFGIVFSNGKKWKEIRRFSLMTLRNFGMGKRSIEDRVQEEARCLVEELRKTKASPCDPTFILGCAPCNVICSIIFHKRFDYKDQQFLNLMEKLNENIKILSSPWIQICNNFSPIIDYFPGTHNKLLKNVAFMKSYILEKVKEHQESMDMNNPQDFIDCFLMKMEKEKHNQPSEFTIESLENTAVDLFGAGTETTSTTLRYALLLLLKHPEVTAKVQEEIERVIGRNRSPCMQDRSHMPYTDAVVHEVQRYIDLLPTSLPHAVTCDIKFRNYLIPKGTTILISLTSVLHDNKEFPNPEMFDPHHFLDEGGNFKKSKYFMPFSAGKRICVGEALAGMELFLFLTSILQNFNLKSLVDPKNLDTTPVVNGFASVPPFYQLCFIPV

[3] = Cytotoxicity against human THP1 cells by MTT assay; type: cell-based; details: THP-1 cells
Procedure, shortened: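 THP-1 cells differentiated to macrophages with PMA, viability read by colorimetric MTT. CC50 and NOAEL are the arithmetic mean of at least two independent determinations, each run in triplicate.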

[4] = Cytotoxicity against human […] cells assessed as cell growth at 10 uM by Cell titer-Glo assay relative to control; type: cell-based; details: WI-38 cells, read-out: Activity
Procedure, shortened: (§4)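 A549 and WI-38 cells grown in DMEM with 10% v/v FCS, streptomycin 100 µg/ml and penicillin G 100 U/ml. Cell number read as cellular ATP by CellTiter-Glo luminescence. Growth 60–100% scored non-cytotoxic, 0–60% cytostatic, below 0 cytotoxic.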

CYP1A2 = biological target: T1, CYP1A2 (Homo sapiens, UniProt P05177); experiment: Inhibition of human CYP1A2 expressed in baculovirus-infected insect cells at 10 uM using Luciferin-1A2 as substrate in presence of NADPH by P450-Glo luminescence assay relative to control; type: ADME; details: probe Luciferin-1A2; procedure, shortened: as §3
T1 sequence (P05177 whole entry): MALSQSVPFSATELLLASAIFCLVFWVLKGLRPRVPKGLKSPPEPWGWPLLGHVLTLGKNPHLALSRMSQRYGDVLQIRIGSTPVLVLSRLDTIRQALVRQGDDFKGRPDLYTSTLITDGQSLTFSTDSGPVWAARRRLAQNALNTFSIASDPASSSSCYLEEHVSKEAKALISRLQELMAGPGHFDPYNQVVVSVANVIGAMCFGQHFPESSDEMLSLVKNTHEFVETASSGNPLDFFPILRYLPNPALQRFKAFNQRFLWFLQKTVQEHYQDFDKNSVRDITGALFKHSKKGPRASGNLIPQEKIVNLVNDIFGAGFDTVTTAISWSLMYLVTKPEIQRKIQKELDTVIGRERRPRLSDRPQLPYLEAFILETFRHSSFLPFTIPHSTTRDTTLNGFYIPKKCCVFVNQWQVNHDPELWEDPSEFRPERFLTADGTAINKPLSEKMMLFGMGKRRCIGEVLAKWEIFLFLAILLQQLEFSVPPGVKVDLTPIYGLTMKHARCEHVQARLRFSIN

CYP2D6 = CYP2D6 (Homo sapiens, UniProt P10635); experiment: Inhibition of human CYP2D6 expressed in baculovirus-infected insect cells at 10 uM using Luciferin-ME EGE as substrate in presence of NADPH by P450-Glo luminescence assay relative to control; type: ADME; details: probe Luciferin-ME EGE; procedure, shortened: as §3
Sequence of CYP2D6 (P10635 whole entry): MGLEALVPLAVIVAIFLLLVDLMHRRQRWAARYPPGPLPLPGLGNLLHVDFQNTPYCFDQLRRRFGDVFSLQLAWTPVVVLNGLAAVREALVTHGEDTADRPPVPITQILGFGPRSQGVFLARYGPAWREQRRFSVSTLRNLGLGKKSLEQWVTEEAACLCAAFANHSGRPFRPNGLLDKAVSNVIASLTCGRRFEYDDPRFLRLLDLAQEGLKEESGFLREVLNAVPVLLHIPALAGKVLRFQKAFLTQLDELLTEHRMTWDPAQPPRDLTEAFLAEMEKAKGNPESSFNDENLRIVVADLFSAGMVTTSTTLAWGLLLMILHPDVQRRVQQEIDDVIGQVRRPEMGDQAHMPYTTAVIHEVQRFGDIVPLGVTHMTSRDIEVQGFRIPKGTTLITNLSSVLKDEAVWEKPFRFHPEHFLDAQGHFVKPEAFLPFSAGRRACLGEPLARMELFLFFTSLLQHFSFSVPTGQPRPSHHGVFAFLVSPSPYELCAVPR

786-0 = experiment: Mitochondrial toxicity in human 786-O cells at 10 uM by mitotracker red chloromethyl-Xrosamine staining based-uptake method relative to control; type: cell-based; details: 786-0, 10 µM
Procedure, shortened: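 786-O renal carcinoma cells kept in RPMI-1640 with 2 mM glutamine, 10% v/v FCS, streptomycin 100 µg/ml and penicillin G 100 U/ml. Mitochondrial toxicity monitored by MitoTracker Red CMXRos uptake with high-content imaging.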

Aurora kinase B = Aurora kinase B (Homo sapiens, UniProt Q96GD4); experiment: Inhibition of N-terminal-GST-tagged recombinant full length human Aurora B expressed in baculovirus infected Sf9 cells at 10 uM using native Swine Myelin Basic Protein as substrate measured after 60 mins by ADP-Glo assay relative to control; details: probe native Swine Myelin Basic Protein
Sequence of Aurora kinase B (Q96GD4 whole entry): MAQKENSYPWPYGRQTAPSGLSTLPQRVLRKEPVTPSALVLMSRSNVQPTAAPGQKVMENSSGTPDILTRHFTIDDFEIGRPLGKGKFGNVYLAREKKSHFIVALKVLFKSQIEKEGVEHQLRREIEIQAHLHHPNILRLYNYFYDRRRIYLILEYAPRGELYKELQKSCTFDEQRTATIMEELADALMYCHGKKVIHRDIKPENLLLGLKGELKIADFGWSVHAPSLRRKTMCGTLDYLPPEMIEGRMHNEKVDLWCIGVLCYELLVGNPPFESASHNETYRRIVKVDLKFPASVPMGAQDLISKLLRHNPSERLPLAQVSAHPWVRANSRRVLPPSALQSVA
Procedure, shortened: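 Aurora B kinase activity measured by ADP-Glo, which detects ADP formed through a coupled luciferase luminescence read-out.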

[5] = Cytotoxicity against human A549 cells assessed as cell growth at 10 uM by Cell titer-Glo assay relative to control; type: cell-based; details: read-out: Activity; procedure, shortened: as §4
Trypanosoma cruzi [6] = experiment: Anti-parasitic activity against Trypanosoma cruzi Y promastigotes infected in HG39 cells by qPCR analysis; type: functional, cell-based; details: in the assay text read “trypomastigotes” for “promastigotes”; procedure, shortened: as §1
hERG (KCNH2) = hERG (KCNH2) (Homo sapiens, UniProt Q12809); experiment: Inhibition of human ERG at 10 uM by Tracer Red dye based fluorescence polarization assay relative to control; details: probe Tracer Red dye
Sequence of hERG (KCNH2) (Q12809 whole entry): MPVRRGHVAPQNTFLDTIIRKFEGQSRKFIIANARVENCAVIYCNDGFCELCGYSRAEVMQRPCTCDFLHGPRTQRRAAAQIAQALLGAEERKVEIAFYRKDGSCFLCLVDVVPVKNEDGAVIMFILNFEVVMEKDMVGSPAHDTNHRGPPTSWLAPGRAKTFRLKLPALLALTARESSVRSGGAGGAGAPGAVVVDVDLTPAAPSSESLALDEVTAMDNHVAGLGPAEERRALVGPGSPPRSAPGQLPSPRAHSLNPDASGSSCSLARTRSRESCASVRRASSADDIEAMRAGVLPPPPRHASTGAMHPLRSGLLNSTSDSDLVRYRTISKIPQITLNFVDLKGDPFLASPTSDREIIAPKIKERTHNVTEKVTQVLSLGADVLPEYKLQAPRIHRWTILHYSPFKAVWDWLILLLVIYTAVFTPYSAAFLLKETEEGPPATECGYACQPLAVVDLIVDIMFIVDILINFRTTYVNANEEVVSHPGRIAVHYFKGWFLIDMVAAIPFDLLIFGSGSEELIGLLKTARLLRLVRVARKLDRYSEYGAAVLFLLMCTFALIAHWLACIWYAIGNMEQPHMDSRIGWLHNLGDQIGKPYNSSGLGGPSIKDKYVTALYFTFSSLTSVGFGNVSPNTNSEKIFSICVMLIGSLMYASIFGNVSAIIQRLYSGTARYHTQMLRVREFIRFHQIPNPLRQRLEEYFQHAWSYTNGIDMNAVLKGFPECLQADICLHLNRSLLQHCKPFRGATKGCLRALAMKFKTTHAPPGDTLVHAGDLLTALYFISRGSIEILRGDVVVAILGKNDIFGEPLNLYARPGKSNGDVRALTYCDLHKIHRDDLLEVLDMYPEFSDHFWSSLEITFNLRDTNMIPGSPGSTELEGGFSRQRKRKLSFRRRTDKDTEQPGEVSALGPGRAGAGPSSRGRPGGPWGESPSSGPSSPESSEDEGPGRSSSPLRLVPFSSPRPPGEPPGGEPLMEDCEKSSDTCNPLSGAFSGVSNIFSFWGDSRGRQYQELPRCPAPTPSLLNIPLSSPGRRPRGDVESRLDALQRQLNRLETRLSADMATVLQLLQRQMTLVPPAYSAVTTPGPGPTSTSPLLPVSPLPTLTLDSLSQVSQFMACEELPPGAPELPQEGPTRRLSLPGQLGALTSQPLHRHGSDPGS

[7] = Lipophilicity, log P of the compound; type: physicochemical; details: octanol/water
Leishmania infantum [8] = experiment: Anti-parasitic activity against Leishmania infantum amastigotes infected in human THP1 cells at 50 uM after 5 days by Giemsa staining based assay relative to control; type: functional, cell-based; details: THP-1, 120 h; procedure, shortened: as §2
CYP3A4 = CYP3A4 (Homo sapiens, UniProt P08684); experiment: Inhibition of human CYP3A4 expressed in baculovirus-infected insect cells at 10 uM using Luciferin-PFBE as substrate in presence of NADPH by P450-Glo luminescence assay relative to control; type: ADME; details: probe Luciferin-PFBE
Sequence of CYP3A4 (P08684 whole entry): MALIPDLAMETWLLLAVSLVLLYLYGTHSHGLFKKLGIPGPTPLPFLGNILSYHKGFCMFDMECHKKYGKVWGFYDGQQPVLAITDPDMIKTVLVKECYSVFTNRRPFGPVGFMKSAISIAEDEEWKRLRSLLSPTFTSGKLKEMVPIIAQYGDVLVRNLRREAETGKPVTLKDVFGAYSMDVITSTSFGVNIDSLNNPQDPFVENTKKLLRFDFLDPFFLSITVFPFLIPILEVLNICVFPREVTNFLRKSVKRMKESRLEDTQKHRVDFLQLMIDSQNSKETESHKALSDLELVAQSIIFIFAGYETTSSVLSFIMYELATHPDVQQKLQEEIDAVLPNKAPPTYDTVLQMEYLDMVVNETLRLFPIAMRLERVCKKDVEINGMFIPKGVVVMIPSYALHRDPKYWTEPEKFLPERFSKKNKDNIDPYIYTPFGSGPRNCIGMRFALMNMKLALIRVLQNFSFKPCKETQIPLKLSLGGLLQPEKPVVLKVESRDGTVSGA

[9] = Selectivity index, ratio of CC50 for human THP1 cells to EC50 for anti-parasitic activity against Leishmania infantum amastigotes infected in human THP1 cells; type: toxicity, cell-based; details: THP-1 cells, read-out: Ratio CC50/EC50
Procedure, shortened: (§5)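 SI = CC50 in PMA-differentiated THP-1 macrophages (MTT) divided by the antiparasitic EC50.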

[10] = Selectivity index, ratio of CC50 for human THP1 cells to EC50 for anti-parasitic activity against bloodstream form of Trypanosoma brucei brucei Lister 427; type: toxicity; details: THP-1 cells, read-out: Ratio CC50/EC50; procedure, shortened: as §5
[11] = tested on: Trypanosoma brucei brucei; experiment: Anti-parasitic activity against bloodstream form of Trypanosoma brucei brucei Lister 427 at 10 uM after 72 hrs by resazurin-based assay relative to control; type: functional; details: Lister 427, 72 h
Procedure, shortened: (§6)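 Bloodstream-form T. brucei, modified resazurin-based viability assay. EC50 is the arithmetic mean of at least two independent determinations, each run in triplicate.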

[12] = tested on: Trypanosoma brucei brucei; experiment: Anti-parasitic activity against bloodstream form of Trypanosoma brucei brucei Lister 427 after 72 hrs by resazurin-based assay; type: functional; details: Lister 427, 72 h; procedure, shortened: as §6
Cytochrome P450 2C19 = Cytochrome P450 2C19 (Homo sapiens, UniProt P33261); experiment: Inhibition of human CYP2C19 expressed in baculovirus-infected insect cells using Luciferin-H EGE as substrate in presence of NADPH by P450-Glo luminescence assay; type: ADME; procedure, shortened: as §3
Sequence of Cytochrome P450 2C19 (P33261 whole entry): as the sequence (P33261 whole entry) above

Cytochrome P450 1A2 = biological target: T2, Cytochrome P450 1A2 (Homo sapiens, UniProt P05177); experiment: Inhibition of human CYP1A2 expressed in baculovirus-infected insect cells using Luciferin-1A2 as substrate in presence of NADPH by P450-Glo luminescence assay; type: ADME; procedure, shortened: as §3
T2 sequence (P05177 whole entry): T1 sequence (P05177 whole entry)

[13] = Cytotoxicity against human A549 cells assessed as cell growth by Cell titer-Glo assay; type: cell-based; procedure, shortened: as §4
Cytochrome P450 2D6 = Cytochrome P450 2D6 (Homo sapiens, UniProt P10635); experiment: Inhibition of human CYP2D6 expressed in baculovirus-infected insect cells using Luciferin-ME EGE as substrate in presence of NADPH by P450-Glo luminescence assay; type: ADME; procedure, shortened: as §3
Sequence of Cytochrome P450 2D6 (P10635 whole entry): as the sequence (P10635 whole entry) above

Trypanosoma brucei = experiment: Anti-parasitic activity against Trypanosoma brucei 427; type: functional

In the case of COc1ccc(C(=O)/C=C/c2cc(OC)c(OC)c(OC)c2)c(O)c1, the inhibition at 10 µM (Trypanosoma cruzi [1]) is reported as 60%, the EC50 (Leishmania infantum [2]) is reported as 30.6 µM and the inhibition at 10 µM (CYP2C19) is reported as 67.5%. It also gave an inhibition at 10 µM (CYP2C9) of 57.6%, a CC50 [3] greater than 100 µM and a viability at 10 µM [4] of 78.1%. It also gave an inhibition at 10 µM (CYP1A2) of 1.2%, an inhibition at 10 µM (CYP2D6) of 65.1% and an Activity (786-0) of 1.1%. The inhibition at 1 h, 10 µM (Aurora kinase B) was -23.6%, the viability at 10 µM [5] was 127% and the EC50 (Trypanosoma cruzi [6]) was less than 10 µM. It also gave an inhibition at 10 µM (hERG (KCNH2)) of 34.7%, a logP [7] of 3.49 and an inhibition at 50 µM (Leishmania infantum [8]) of 71%. The inhibition at 10 µM (CYP3A4) was -10% and the selectivity ratio [9] was greater than 1.6.
COc1ccc(O)c(C(=O)/C=C/c2cc(OC)c(OC)c(OC)c2)c1 showed an inhibition at 10 µM (Trypanosoma cruzi [1]) of 1%, an EC50 (Leishmania infantum [2]) of 42.4 µM and an inhibition at 10 µM (CYP2C19) of 84.6%. For the same molecule, the selectivity ratio [10] was no less than 6, the inhibition at 10 µM (CYP2C9) was 60.9% and the inhibition at 10 µM [11] was 100%. It also gave a CC50 [3] greater than 25 µM, a viability at 10 µM [4] of 73.9% and an inhibition at 10 µM (CYP1A2) of 13.3%. It also gave an inhibition at 10 µM (CYP2D6) of 88.3%, an Activity (786-0) of -6.4% and an inhibition at 1 h, 10 µM (Aurora kinase B) of -8.1%. The viability at 10 µM [5] was 108%, the inhibition at 10 µM (hERG (KCNH2)) was 9.5% and the logP [7] was 3.47. The inhibition at 50 µM (Leishmania infantum [8]) was 43%, the EC50 [12] was 4.4 µM and the inhibition at 10 µM (CYP3A4) was -3.1%. It also gave a selectivity ratio [9] greater than 1.
In the case of COc1cc(O)c(C(=O)/C=C/c2cc(OC)c(OC)c(OC)c2)cc1OC, the inhibition at 10 µM (Trypanosoma cruzi [1]) is reported as 0%, the EC50 (Leishmania infantum [2]) is reported as 22.2 µM and the inhibition at 10 µM (CYP2C19) is reported as 75.7%. It also gave a selectivity ratio [10] of no less than 3, an inhibition at 10 µM (CYP2C9) of 27% and an inhibition at 10 µM [11] of 91%. For the same molecule, the CC50 [3] was greater than 25 µM, the viability at 10 µM [4] was 88.5% and the inhibition at 10 µM (CYP1A2) was -3.1%. For the same molecule, the inhibition at 10 µM (CYP2D6) was -24.9%, the Activity (786-0) was 10% and the inhibition at 1 h, 10 µM (Aurora kinase B) was -4.2%. For the same molecule, the viability at 10 µM [5] was 115%, the inhibition at 10 µM (hERG (KCNH2)) was 7.1% and the logP [7] was 3.5. For the same molecule, the inhibition at 50 µM (Leishmania infantum [8]) was 88%, the EC50 [12] was 7.4 µM and the inhibition at 10 µM (CYP3A4) was 18.7%. It also gave a selectivity ratio [9] greater than 2.
Work on N=C(N)c1ccc(OCCCCCOc2ccc(C(=N)N)cc2)cc1 [PENTAMIDINE] yielded an IC50 (Cytochrome P450 2C19) greater than 100 µM, an IC50 (Cytochrome P450 1A2) greater than 100 µM and a GI50 [13] greater than 100 µM. It also gave an IC50 (Cytochrome P450 2D6) of 24.8 µM and an EC50 [12] of 0.00155 µM.
With COc1cc(O)c(C(=O)/C=C/c2ccccc2)c(OC)c1 [FLAVOKAWAIN B] the EC50 (Trypanosoma brucei) was 6.2 µM and the logP [7] was 3.9.
